Four compounds from ChEMBL document CHEMBL1124549, “N-azamonobactams. 2. Synthesis of some N-iminoacetic acid and N-glycyl analogues” (1989) can be followed below.

Assay type in all cases: functional
The test system of test [1] is Citrobacter koseri. Kind of test: In vitro antibacterial activity against J-82-24 strain of Citrobacter diversus. In a few lines: (§1)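 Agar dilution on Mueller-Hinton agar holding 2-fold decreasing drug concentrations. Agar surfaces were spot-inoculated with (1-5) × 10^4 CFU per strain using a replicating device. Plates were incubated 18 h at 35 °C. MIC was recorded as the lowest concentration inhibiting growth of the strain.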

Test [2] relates to Escherichia coli. Kind of test: In vitro antibacterial activity against ATCC 25922 strain of Escherichia coli. The essentials:
as §1

In test [3] the test system is Enterobacter cloacae. Kind of test: In vitro antibacterial activity against K-84-10 strain of Enterobacter cloacae.
For test [4], the system named is Enterobacter cloacae. The experiment in a line: In vitro antibacterial activity against MOR-84-30 strain of Enterobacter cloacae.
Test [5] concerns Escherichia coli. Kind of test: In vitro antibacterial activity against MOR-84-20 strain of Escherichia coli. The essentials: as §1
Test [6] has as its system Escherichia coli. The experiment in a line: In vitro antibacterial activity against VGH-84-19 strain of Escherichia coli. In a few lines:
as §1

The subject of test [7] is Klebsiella pneumoniae. Kind of test: In vitro antibacterial activity against MOR-84-24 strain of Klebsiella pneumoniae. The essentials:
as §1

Test [8] relates to Klebsiella pneumoniae. The experiment in a line: In vitro antibacterial activity against CMC-84-31 strain of Klebsiella pneumoniae. The essentials: as §1
For test [9], the system named is Morganella morganii. Kind of test: In vitro antibacterial activity against MOR-84-45 strain of Morganella morganii. In a few lines:
as §1

The subject of test [10] is Morganella morganii. The experiment in a line: In vitro antibacterial activity against VGH-84-12 strain of Morganella morganii. The essentials:
as §1

Test [11] can be described thus: In vitro antibacterial activity against IO-83-21 strain of Proteus rettgeri. Particulars: Providencia rettgeri. In a few lines: as §1
The subject of test [12] is Providencia stuartii. The experiment in a line: In vitro antibacterial activity against CMC-83-3 strain of Providencia stuartii. In a few lines: as §1
The subject of test [13] is Serratia marcescens. The experiment in a line: In vitro antibacterial activity against CMC-83-74 strain of Serratia marcescens. In a few lines:
as §1

Test [14] concerns Serratia marcescens. Kind of test: In vitro antibacterial activity against IO-83-63 strain of Serratia marcescens. In a few lines: as §1
Test [15] concerns Serratia marcescens. The experiment in a line: In vitro antibacterial activity against MOR-84-41 strain of Serratia marcescens. In a few lines:
as §1

Test [16] deals with Klebsiella pneumoniae. The experiment in a line: In vitro antibacterial activity against IO-83-5 strain of Klebsiella pneumoniae. The essentials: as §1
In test [17] the test system is Morganella morganii. Kind of test: In vitro antibacterial activity against CMC-84-38 strain of Morganella morganii. In a few lines: as §1
Test [18] relates to Enterobacter cloacae. Kind of test: In vitro antibacterial activity against VGH-84-39 strain of Enterobacter cloacae.
The test system of test [19] is Escherichia coli. The experiment in a line: In vitro antibacterial activity against CMC-84-50 strain of Escherichia coli. The essentials: as §1

Structures are written as SMILES. Values after ≈ are worked out from the molar mass of the structure shown. Some results are limits rather than exact numbers.

`CO/N=C(/C(=O)NC1CN(/N=C/C(=O)O)C1=O)c1csc(N)n1` (stereo unspecified): the MIC in test [1] came to 4 µg/mL (≈ 11.8 µM); in test [2], 8 µg/mL (≈ 23.5 µM); in test [3], 4 µg/mL (≈ 11.8 µM); in test [4], 32 µg/mL (≈ 94 µM); in [5], 2 µg/mL (≈ 5.88 µM); in test [6], 2 µg/mL (≈ 5.88 µM). Further, the MIC in [7] came to 8 µg/mL (≈ 23.5 µM); in test [8] it was 2 µg/mL (≈ 5.88 µM); in test [9] it was 16 µg/mL (≈ 47 µM); in [10] it was 4 µg/mL (≈ 11.8 µM); in test [11] it was 0.12 µg/mL (≈ 0.353 µM); in test [12], 2 µg/mL (≈ 5.88 µM). Also, the minimal inhibitory concentration (MIC) turned out to be 16 µg/mL (≈ 47 µM) in test [13]; 8 µg/mL (≈ 23.5 µM) in test [14]; 4 µg/mL (≈ 11.8 µM) in [15]; 4 µg/mL (≈ 11.8 µM) in test [16]; 8 µg/mL (≈ 23.5 µM) in test [17]; 8 µg/mL (≈ 23.5 µM) in [18]. This compound also showed an MIC in test [19] of 2 µg/mL (≈ 5.88 µM).
Take `CO/N=C(/C(=O)NC1CN(NCC(=O)O)C1=O)c1csc(N)n1` (stereo unspecified): the MIC in [1], in test [2], in test [3], in test [4], in test [5] and in [6] was above 128 µg/mL each time. In addition, the MIC in test [7] was above 128 µg/mL; in [8], above 128 µg/mL; in test [9] it was above 128 µg/mL; in test [10], above 128 µg/mL; in test [11], 64 µg/mL (≈ 187 µM); in test [12], above 128 µg/mL. Further, the MIC in test [13], in test [14], in [15], in [16], in test [17] and in [18] was above 128 µg/mL in each case. The MIC in test [19] is above 128 µg/mL.
Consider `C=CCOC(=O)CNN1CC(NC(=O)/C(=N/OC)c2csc(N)n2)C1=O` (stereo unspecified), for which the MIC turned out to be 16 µg/mL (≈ 41.8 µM) in [1]; 8 µg/mL (≈ 20.9 µM) in test [2]; 8 µg/mL (≈ 20.9 µM) in [3]; 64 µg/mL (≈ 167 µM) in test [4]; 8 µg/mL (≈ 20.9 µM) in test [5]; 8 µg/mL (≈ 20.9 µM) in test [6]. The MIC was 16 µg/mL (≈ 41.8 µM) in test [7]; 8 µg/mL (≈ 20.9 µM) in test [8]; 128 µg/mL (≈ 335 µM) in test [9]; 64 µg/mL (≈ 167 µM) in test [10]; 0.5 µg/mL (≈ 1.31 µM) in [11]; 32 µg/mL (≈ 83.7 µM) in test [12]. The MIC in test [13] came out at 128 µg/mL (≈ 335 µM); in test [14], 32 µg/mL (≈ 83.7 µM); in test [15] it was 32 µg/mL (≈ 83.7 µM); in test [16], 8 µg/mL (≈ 20.9 µM); in [17] it was 32 µg/mL (≈ 83.7 µM); in test [18] it was 16 µg/mL (≈ 41.8 µM). This compound registered an MIC in test [19] of 4 µg/mL (≈ 10.5 µM).
Regarding `C[C@H]1[C@H](NC(=O)/C(=N\OC(C)(C)C(=O)O)c2csc(N)n2)C(=O)N1S(=O)(=O)O` [AZTREONAM], the MIC in [1] worked out at 0.03 µg/mL (≈ 0.0689 µM); in test [2], 0.06 µg/mL (≈ 0.138 µM); in [5], 0.06 µg/mL (≈ 0.138 µM); in [6], 0.06 µg/mL (≈ 0.138 µM); in test [7] it was 0.06 µg/mL (≈ 0.138 µM); in test [8] it was 0.03 µg/mL (≈ 0.0689 µM). Further, the MIC was found to be 0.015 µg/mL (≈ 0.0344 µM) in test [9]; 0.03 µg/mL (≈ 0.0689 µM) in test [10]; 0.002 µg/mL (≈ 0.00459 µM) in [11]; 0.015 µg/mL (≈ 0.0344 µM) in [12]; 0.25 µg/mL (≈ 0.574 µM) in test [13]; 0.06 µg/mL (≈ 0.138 µM) in test [15]. In addition, the MIC in test [17] was determined as 0.015 µg/mL (≈ 0.0344 µM); in [19], 0.06 µg/mL (≈ 0.138 µM).

The MIC is the smallest concentration in the dilution series that meets the test's criterion for growth inhibition. Read a high MIC as weaker potency.
